From ChEMBL document CHEMBL1151472, “In vitro interactions between tacrolimus and azoles against Candida albicans determined by different methods” (2008)
Values after ≈ are worked out from the molar mass of the structure shown.

Columns and labels:
Assay type in all cases: functional
[1] = system: Candida albicans; assay: Antimicrobial activity against azole-resistant Candida albicans isolate CA10 assessed as growth at 0.125 ug/ml after 48 hrs by microdilution checkerboard technique relative to control
Summary of the method: (§1)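 Checkerboard microdilution in MOPS-buffered RPMI 1640 (pH 7.0, 2% dextrose). Final ranges: azole 0.125–128 μg/ml (FLC) or 0.008–8 μg/ml (ITR, VRC), tacrolimus 0.002–0.125 μg/ml; solvent 1% in single-drug wells. Inoculum 2.5 × 10^3 CFU/ml, 35°C, 48 h. Growth % = background-subtracted OD492 of each well / drug-free well. Triplicate on different days.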

[2] = system: Candida albicans; assay: Antimicrobial activity against azole-resistant Candida albicans isolate CA10 assessed as growth at 16 ug/ml cotreated with 0.125 ug/ml calcineurin signaling inhibitor tacrolimus after 48 hrs by microdilution checkerboard technique relative to control; parameters: scale not given: the % may be the effect or the level left; summary of the method: as §1
[3] = system: Candida albicans; assay: Antimicrobial activity against azole-resistant Candida albicans isolate CA10 assessed as growth at 64 ug/ml co-treated with 0.002 ug/ml calcineurin signaling inhibitor tacrolimus after 48 hrs by microdilution checkboard technique relative to control; parameters: scale not given: the % may be the effect or the level left
Summary of the method: (§2)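 CA10 in RPMI 1640 with 2% dextrose and 0.165 M MOPS, pH 7.0. Checkerboard used twofold dilutions, with azole alone in row H and the drug-free growth control in well H1. Final inoculum was 2.5 × 10^3 CFU/ml, incubated 35°C for 48 h, with OD read at 492 nm. Growth % = background-subtracted well OD / drug-free well OD. Run in triplicate on different days.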

[4] = system: Candida albicans; assay: Antimicrobial activity against azole-resistant Candida albicans isolate CA15 after 48 hrs by broth microdilution method; conditions: isolate CA15, 48 h
Summary of the method: (§3)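 CLSI M27-A2 broth microdilution was run in RPMI 1640 (pH 7.0, 2% dextrose, 0.165 M MOPS). Inoculum was 2.5 × 10^3 CFU/ml, incubated 35°C for 48 h without shaking. Plates were read visually (0–5 scale) and at OD 492 nm. MIC80 = lowest concentration giving an 80% absorbance decrease vs drug-free control. Triplicate.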

[5] = system: Candida albicans; assay: Antimicrobial activity against azole-resistant Candida albicans isolate CA10 assessed as growth at 32 ug/ml co-treated with 0.004 ug/ml calcineurin signaling inhibitor tacrolimus after 48 hrs by microdilution checkboard technique relative to control; parameters: scale not given: the % may be the effect or the level left; summary of the method: as §1
[6] = system: Candida albicans; assay: Antimicrobial activity against azole-resistant Candida albicans isolate CA10 assessed as growth at 32 ug/ml cotreated with 0.016 ug/ml calcineurin signaling inhibitor Tacrolimus after 48 hrs by microdilution checkboard technique relative to control; parameters: scale not given: the % may be the effect or the level left; summary of the method: as §2
[7] = system: Candida albicans; assay: Antimicrobial activity against azole-susceptible Candida albicans isolate CA5 co-treated with calcineurin signaling inhibitor tacrolimus after 48 hrs by microdilution checkerboard technique; conditions: isolate CA5, 48 h
Summary of the method: (§4)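 Checkerboard microdilution in MOPS-buffered RPMI 1640 (pH 7.0, 2% dextrose) with 2.5 × 10^3 CFU/ml for 48 h at 35°C. Final FK506 was 0.002–0.125 μg/ml. Azole finals were FLC 0.125–128 μg/ml, and ITR and VRC 0.008–8 μg/ml. MIC80 is an 80% OD492 decrease vs drug-free control. Interaction was scored by FICI (synergy ≤0.5, antagonism >4) and by ΔE from triplicates.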

[8] = system: Candida albicans; assay: Antimicrobial activity against azole-resistant Candida albicans isolate CA10 assessed as growth at 0.25 ug/ml cotreated with 0.063 ug/ml calcineurin signaling inhibitor Tacrolimus after 48 hrs by microdilution checkboard technique relative to control; parameters: scale not given: the % may be the effect or the level left
Summary of the method: (§5)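 Checkerboard microdilution in RPMI 1640 (pH 7.0, 2% dextrose, 0.165 M MOPS). Azole dilutions run along columns and FK506 along rows, at 4× final concentration. Final inoculum 2.5 × 10^3 CFU/ml from Sabouraud-subcultured cells. Incubated 35°C for 48 h; OD read at 492 nm. Background from microorganism-free plates subtracted. Growth % = well OD / drug-free well OD. Triplicate on different days, values averaged.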

[9] = system: Candida albicans; assay: Antimicrobial activity against azole-resistant Candida albicans isolate CA10 assessed as growth at 8 ug/ml co-treated with 0.004 ug/ml calcineurin signaling inhibitor tacrolimus after 48 hrs by microdilution checkboard technique relative to control; parameters: scale not given: the % may be the effect or the level left; summary of the method: as §2
[10] = system: Candida albicans; assay: Antimicrobial activity against azole-susceptible Candida albicans isolate CA12 co-treated with calcineurin signaling inhibitor tacrolimus after 48 hrs by microdilution checkerboard technique; conditions: isolate CA12, 48 h; summary of the method: as §4
[11] = system: Candida albicans; assay: Antimicrobial activity against azole-resistant Candida albicans isolate CA10 assessed as growth at 4 ug/ml co-treated with 0.031 ug/ml calcineurin signaling inhibitor tacrolimus after 48 hrs by microdilution checkboard technique relative to control; parameters: scale not given: the % may be the effect or the level left; summary of the method: as §5
[12] = system: Candida albicans; assay: Antimicrobial activity against azole-resistant Candida albicans isolate CA16 after 48 hrs by broth microdilution method; conditions: isolate CA16, 48 h; summary of the method: as §3
[13] = system: Candida albicans; assay: Antimicrobial activity against azole-resistant Candida albicans isolate CA10 assessed as growth at 16 ug/ml co-treated with 0.002 ug/ml calcineurin signaling inhibitor tacrolimus after 48 hrs by microdilution checkboard technique relative to control; parameters: scale not given: the % may be the effect or the level left; summary of the method: as §1
[14] = system: Candida albicans; assay: Antimicrobial activity against azole-resistant Candida albicans isolate CA10 assessed as growth at 128 ug/ml cotreated with 0.002 ug/ml calcineurin signaling inhibitor Tacrolimus after 48 hrs by microdilution checkboard technique relative to control; parameters: scale not given: the % may be the effect or the level left; summary of the method: as §1
[15] = system: Candida albicans; assay: Antimicrobial activity against azole-resistant Candida albicans isolate CA10 assessed as growth at 0.5 ug/ml after 48 hrs by microdilution checkerboard technique relative to control; summary of the method: as §1
[16] = system: Candida albicans; assay: Antimicrobial activity against azole-resistant Candida albicans isolate CA10 assessed as growth at 4 ug/ml cotreated with 0.002 ug/ml calcineurin signaling inhibitor tacrolimus after 48 hrs by microdilution checkerboard technique relative to control; parameters: scale not given: the % may be the effect or the level left; summary of the method: as §2
[17] = system: Candida albicans; assay: Antimicrobial activity against azole-resistant Candida albicans isolate CA10 assessed as growth at 64 ug/ml co-treated with 0.125 ug/ml calcineurin signaling inhibitor tacrolimus after 48 hrs by microdilution checkboard technique relative to control; parameters: scale not given: the % may be the effect or the level left; summary of the method: as §2
[18] = system: Candida albicans; assay: Antimicrobial activity against azole-resistant Candida albicans isolate CA10 assessed as growth at 0.25 ug/ml co-treated with 0.031 ug/ml calcineurin signaling inhibitor tacrolimus after 48 hrs by microdilution checkboard technique relative to control; parameters: scale not given: the % may be the effect or the level left; summary of the method: as §5
[19] = system: Candida albicans; assay: Antimicrobial activity against azole-susceptible Candida albicans isolate CA129 co-treated with calcineurin signaling inhibitor tacrolimus after 48 hrs by microdilution checkerboard technique; conditions: isolate CA129, 48 h; summary of the method: as §4
[20] = system: Candida albicans; assay: Antimicrobial activity against azole-resistant Candida albicans isolate CA10 assessed as growth at 64 ug/ml cotreated with 0.063 ug/ml calcineurin signaling inhibitor Tacrolimus after 48 hrs by microdilution checkboard technique relative to control; parameters: scale not given: the % may be the effect or the level left; summary of the method: as §2
[21] = system: Candida albicans; assay: Antimicrobial activity against azole-resistant Candida albicans isolate CA10 assessed as growth at 0.5 ug/ml cotreated with 0.008 ug/ml calcineurin signaling inhibitor tacrolimus after 48 hrs by microdilution checkerboard technique relative to control; parameters: scale not given: the % may be the effect or the level left; summary of the method: as §1
[22] = system: Candida albicans; assay: Antimicrobial activity against azole-resistant Candida albicans isolate CA10 assessed as growth at 1 ug/ml cotreated with 0.004 ug/ml calcineurin signaling inhibitor Tacrolimus after 48 hrs by microdilution checkboard technique relative to control; parameters: scale not given: the % may be the effect or the level left; summary of the method: as §1
[23] = system: Candida albicans; assay: Antimicrobial activity against azole-resistant Candida albicans isolate CA10 assessed as growth at 0.25 ug/ml cotreated with 0.002 ug/ml calcineurin signaling inhibitor Tacrolimus after 48 hrs by microdilution checkboard technique relative to control; parameters: scale not given: the % may be the effect or the level left; summary of the method: as §5

Q: For `OC(Cn1cncn1)(Cn1cncn1)c1ccc(F)cc1F` [FLUCONAZOLE], which Activity [1] is on record?
A: 75%

Q: What about the Activity [2] of the same compound?
A: 3%

Q: And the Activity [3]?
A: 28%

Q: What about the MIC [4] of the same compound?
A: 128 µg/mL (≈ 418 µM)

Q: What about the Activity [5] of the same compound?
A: 30%

Q: What about the Activity [6] of the same compound?
A: 18%

Q: And the MIC [7]?
A: 0.25 µg/mL

Q: What about the Activity [8] of the same compound?
A: 11%

Q: What about the Activity [9] of the same compound?
A: 34%

Q: And the MIC [10]?
A: 2 µg/mL

Q: What about the Activity [11] of the same compound?
A: 16%

Q: And the MIC [12]?
A: 64 µg/mL (≈ 209 µM)

Q: And the Activity [13]?
A: 35%

Q: And the Activity [14]?
A: 44%

Q: And the Activity [15]?
A: 53%

Q: What about the Activity [16] of the same compound?
A: 44%

Q: What about the Activity [17] of the same compound?
A: 0%

Q: What about the Activity [18] of the same compound?
A: 23%

Q: What about the MIC [19] of the same compound?
A: 0.25 µg/mL

Q: What about the Activity [20] of the same compound?
A: 0%

Q: What about the Activity [21] of the same compound?
A: 34%

Q: And the Activity [22]?
A: 29%

Q: And the Activity [23]?
A: 61%
